Data reported in publication PMC5568800 (Investigative ophthalmology & visual science, 2009).
Like-named read-outs stand apart in the source and are kept apart here. Blank lines part the entries; values can stand above or below the compound they belong to.

How the values were obtained:
W587F X2IRBP [1] = assay: Titration monitoring enhancement of retinol fluorescence, W587F mutant; type: binding, Xenopus; conditions: read-out: Kd, Enhancement, 11-cis retinol, excitation 324 nm, emission 475 nm, Figure 7
How it was run: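 The W587F mutant was introduced into X2IRBP-pET30 by site-directed mutagenesis, sequence-verified, then expressed in E. coli BLR(DE3) (1 mM IPTG, 22°C, 18 h) and purified by Ni-affinity, TEV cleavage and Q Sepharose. 11-cis retinol, made by NaBH4 reduction of 11-cis retinal and HPLC-checked, was titrated in. Kd came from a nonlinear least-squares single-site-class fit.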

W450F X2IRBP [2] = assay: Titration monitoring enhancement of retinol fluorescence, W450F mutant; type: binding, Xenopus
How it was run: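 All-trans retinol titration of the E. coli-expressed, TEV-cleaved Xenopus X2IRBP mutant, read as retinol fluorescence enhancement (ex 330 nm, em 480 nm). Nonspecific signal was subtracted using a titration into fluorescence-matched NAT solution, and the inner filter effect was corrected graphically. Three independent titrations were averaged. Kd from a nonlinear least-squares fit assuming a single type of noninteracting site.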

[3] = target: X2IRBP (second module of Xenopus IRBP), wild-type sequence; type: binding; conditions: read-out: Kd, Enhancement
How it was run: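 Purified X2IRBP (Xenopus IRBP 313–612; His-fusion, TEV-cleaved, Ni and anion-exchange purified; quantified by A280 and amino acid analysis) was titrated with all-trans or 11-cis retinol. 11-cis retinol was made by NaBH4 reduction of 11-cis retinal. For all-trans, nonspecific signal from titration into fluorescence-matched NAT was subtracted and three independent titrations were averaged. Kd came from a nonlinear least-squares single-site-class fit.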

[4] = target: X2IRBP (second module of Xenopus IRBP), wild-type sequence; assay: Titration monitoring quenching of tryptophan; type: binding; conditions: read-out: Kd, Quenching, excitation 280 nm, emission 340 nm
How it was run: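 Purified X2IRBP (Xenopus IRBP 313–612, TEV-cleaved His-fusion, Ni plus Q Sepharose purified) was titrated with all-trans or 11-cis retinol (ethanol stocks). Protein fluorescence at 340 nm (excitation 280 nm) was normalized to maximal quenching. All-trans data were averaged over three independent titrations. Kd and N came from a nonlinear least-squares fit to a noninteracting single-site-class binding equation.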

W587F X2IRBP [5] = assay: Titration monitoring quenching of tryptophan fluorescence, W587F mutant; type: binding, Xenopus
W450F X2IRBP [6] = assay: Energy transfer titration, W450F mutant; type: binding, Xenopus; conditions: read-out: Kd, Energy Transfer, all-trans retinol, Figure 4
How it was run: (§1)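 Tag-free Xenopus IRBP second module (residues 313–612; His-tag cut by TEV protease), expressed in E. coli BLR(DE3) at 22°C for 18 h and purified on nickel then Q Sepharose columns. Titrated with all-trans retinol (fresh ethanol stock) and read by energy transfer (ex 280 nm, em 480 nm). Runs alternated between the two mutants, three per mutant, then averaged. Kd and N from a nonlinear least-squares fit to a single-class, noninteracting-site equation.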

[7] = target: X2IRBP (second module of Xenopus IRBP), wild-type sequence; assay: Energy transfer titration, X2IRBP of wild-type sequence; type: binding; conditions: read-out: Kd, Energy Transfer; all-trans retinol; excitation 280 nm, emission 480 nm; Figure 4
How it was run: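 X2IRBP (Xenopus IRBP residues 313–612) was expressed in E. coli BLR(DE3) as a His-tag fusion, TEV-cleaved, and purified by Ni-affinity and Q Sepharose. Concentration was set by A280 and amino acid analysis. All-trans retinol from fresh ethanol stocks was titrated in. Three independent titrations were averaged. Kd and N came from a nonlinear least-squares fit assuming a single class of noninteracting sites.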

W587F X2IRBP [8] = assay: Energy transfer titration, W587F mutant; type: binding, Xenopus; conditions: read-out: Kd, Energy Transfer, all-trans retinol, Figure 4
How it was run: as §1

W450F X2IRBP [9] = assay: Titration monitoring quenching of tryptophan fluorescence, W450F mutant; type: binding, Xenopus; conditions: all-trans retinol, excitation 280 nm, emission 340 nm
How it was run: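 Intrinsic tryptophan fluorescence quenching (ex 280 nm, em 340 nm) of tag-free recombinant Xenopus X2IRBP mutants during all-trans retinol titration. Signal normalized to the maximum quenching. Runs alternated between the W450F and W587F proteins, three titrations each, and were averaged. Binding parameters from a nonlinear least-squares fit to a single-class, noninteracting-site equation.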

X2IRBP = type: binding, Xenopus; conditions: oleic acid 0.67 to 2.66 μM; X2IRBP 1 μM; retinol fluorescence enhancement
How it was run: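 X2IRBP (1 μM; recombinant Xenopus, tag removed by TEV) titrated with all-trans or 11-cis retinol in the presence of oleic acid at 0.67 to 2.66 μM. Binding followed by retinol fluorescence enhancement (ex 330 nm, em 480 nm).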

[10] = 11-cis retinol, X2IRBP of wild-type sequence, Figure 6

SMILES: CC1=C(/C=C/C(C)=C/C=C\C(C)=C\CO)C(C)(C)CCC1 [11-cis retinol]
Kd (W587F X2IRBP [1]): 132 ± 56 nM | Kd (W450F X2IRBP [2]; read-out: Kd, Enhancement, 11-cis retinol, excitation 324 nm, emission 475 nm, Figure 7): 218 ± 62 nM | Kd [3, 10]: 77 ± 15 nM | Kd [4, 10]: 42 ± 9 nM | Kd (W587F X2IRBP [5]; read-out: Kd, Quenching, 11-cis retinol, excitation 280 nm, emission 340 nm, Figure 7): 24 ± 10 nM

SMILES: CC1=C(/C=C/C(C)=C/C=C/C(C)=C/CO)C(C)(C)CCC1 [all-trans retinol]
Kd (W450F X2IRBP [6]): 290 ± 80 nM | Kd (W450F X2IRBP [2]; read-out: Kd, Enhancement, all-trans retinol, titrations of Figure 4): 450 ± 110 nM | Kd ([3]; all-trans retinol, excitation 330 nm, emission 480 nm, Figure 4): 70 ± 20 nM | Kd ([4]; all-trans retinol, Figure 4): 8 ± 3 nM | Kd [7]: 33 ± 8 nM | Kd (W587F X2IRBP [5]; read-out: Kd, Quenching, all-trans retinol, titrations of Figure 4): 50 ± 10 nM | Kd (W587F X2IRBP [8]): 100 ± 10 nM | Quenching of tryptophan fluorescence (result in words) (W450F X2IRBP [9]): No significant quenching

Manner of inhibition of 11-cis and all-trans retinol binding to X2IRBP (X2IRBP): noncompetitive
SMILES: CCCCCCCC/C=C\CCCCCCCC(=O)O [oleic acid]
